The assay has as its target GATA4/NKX2-5 (Mus musculus, UniProt P42582+Q08369). In words: Inhibition of mouse GATA4/NKX2-5 transcriptional synergy expressed in African green monkey COS-1 cells measured after 30 hrs by dual luciferase reporter gene assay. The assay is classed as cell-based. Summed up:
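COS-1 cells co-transfected (Fugene 6, DNA:reagent 1:3) with p3xNKE-luc, Renilla pRL-TKd238 control, and pMT2-GATA4, pMT2-NKX2-5, both, or empty pMT2; DNA balanced with pMT2. Compounds added 6 h post-transfection in 0.1% DMSO, medium renewed at 24 h, lysis at 30 h. Dual-luciferase read-out, firefly/Renilla normalized to vehicle; duplicate wells.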
(In general: In a reporter assay the amount or activity of a reporter protein is the signal.)

The structures appear in SMILES notation.

GATA4/NKX2-5, sequence (Q08369 whole entry): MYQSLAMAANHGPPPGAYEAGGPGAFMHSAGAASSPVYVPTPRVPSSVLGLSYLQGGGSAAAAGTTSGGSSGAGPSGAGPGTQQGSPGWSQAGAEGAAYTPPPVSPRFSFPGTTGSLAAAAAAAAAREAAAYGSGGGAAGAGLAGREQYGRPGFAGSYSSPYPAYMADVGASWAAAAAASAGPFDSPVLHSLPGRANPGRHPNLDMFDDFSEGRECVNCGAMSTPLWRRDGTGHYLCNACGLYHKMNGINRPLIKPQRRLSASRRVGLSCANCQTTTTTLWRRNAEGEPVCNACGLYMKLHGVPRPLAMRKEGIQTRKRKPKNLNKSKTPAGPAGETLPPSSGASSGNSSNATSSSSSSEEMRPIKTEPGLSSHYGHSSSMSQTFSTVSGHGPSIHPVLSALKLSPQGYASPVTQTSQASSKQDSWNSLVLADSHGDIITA
GATA4/NKX2-5, sequence (P42582 whole entry): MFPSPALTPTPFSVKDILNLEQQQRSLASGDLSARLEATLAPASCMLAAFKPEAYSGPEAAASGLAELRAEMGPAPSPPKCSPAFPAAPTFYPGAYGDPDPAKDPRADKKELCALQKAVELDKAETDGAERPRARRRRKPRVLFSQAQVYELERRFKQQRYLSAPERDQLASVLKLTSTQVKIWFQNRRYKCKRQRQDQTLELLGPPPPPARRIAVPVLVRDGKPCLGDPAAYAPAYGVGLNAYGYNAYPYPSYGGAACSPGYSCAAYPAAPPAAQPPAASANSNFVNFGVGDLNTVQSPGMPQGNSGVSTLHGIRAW

For orientation: IC50 means the concentration at which inhibition is half-maximal. In the case of `CCC(C)c1ccc(NC(=O)c2c(-c3ccccc3Cl)noc2C)cc1` (stereo unspecified), the IC50 was determined as 20 µM.

Turning to `Cc1onc(-c2ccccc2)c1C(=O)Nc1ccc(-c2nnc3n2CCCCC3)cc1`, the IC50 worked out at 20 µM.

As for `CCN1C(=O)S/C(=C\c2ccc(N3CCCC3)c(F)c2)C1=O`, the IC50 was found to be 8 µM.

As to `CN(C)c1ccc(/C=N/n2c(S)nnc2-c2ccncc2)cc1`, the IC50 came out at 7 µM.

On to `O=C(O)/C(=C/c1ccccc1)c1c(F)c(F)c(F)c(F)c1F`, for which the IC50 turned out to be 50 µM.

As for `Cc1cccc(/C=N/n2c(S)nnc2-c2ccccc2)c1`, the IC50 is > 50 µM.

Regarding `Cc1onc(-c2ccccc2Cl)c1C(=O)Nc1ccc(N2CCOCC2)cc1`, the IC50 stood at 38 µM.

`Cc1nc(-c2ccc(NC(=O)c3c(-c4ccccc4)noc3C)cc2)cs1`: the IC50 is > 50 µM.

`COc1cccc(/C=N/n2c(S)nnc2-c2ccccc2)c1`: the concentration for half-maximal inhibition (IC50) was > 50 µM.

Take `CCCC(=O)Nc1ccc(C(=O)NCC(C)C)cc1`: the IC50 is > 50 µM.

Consider `COc1cccc(/C=N/n2c(SC)nnc2-c2ccccc2)c1OC`, for which the IC50 was > 50 µM.

Regarding `COc1ccc(/C=N/n2c(SC)nnc2-c2ccccc2)cc1C`, the half-inhibitory concentration (IC50) came to 24 µM.

Consider `Fc1cccc(/C=N/n2c(S)nnc2-c2ccccc2)c1`, for which the IC50 was > 50 µM.

For the compound `CCCOC(=O)c1ccc(NC(=O)c2c(-c3ccccc3)noc2C)cc1`, the IC50 was > 50 µM.

Consider `Cc1onc(-c2ccccc2)c1C(=O)Nc1ccc(C(C)(C)C)cc1`, for which the IC50 was determined as 18 µM.

Consider `Cc1onc(-c2ccccc2)c1C(=O)Nc1cccc(S(=O)(=O)N2CCCC2)c1`, for which the IC50 was 33 µM.

In the case of `CCCOc1ccc(NC(=O)c2c(-c3ccccc3)noc2C)cc1`, the IC50 was > 50 µM.

In the case of `O=c1cc(-c2ccc(O)c(O)c2)oc2cc(O)cc(O)c12` [LUTEOLIN], the IC50 was determined as 22 µM.

Regarding `C=CCc1cccc(/C=N/n2c(S)nnc2-c2ccccc2)c1O`, the IC50 stood at 20 µM.

`CCN(CC)S(=O)(=O)c1cccc(NC(=O)c2c(-c3ccccc3)noc2C)c1`: the IC50 was > 50 µM.

Regarding `Cc1ccc(C(=O)Nc2ccc(C(=O)OCC(C)C)cc2)cc1C`, the IC50 was > 50 µM.

Take `Cc1onc(-c2ccccc2)c1C(=O)Nc1ccc(Sc2nccn2C)cc1`: the IC50 was > 50 µM.

Consider `CC(C)CNC(=O)c1ccc(NC(=O)c2ccccc2)cc1`, for which the IC50 is > 50 µM.

For `CC(C)CNC(=O)c1ccc(NC(=O)c2cccs2)cc1`, the IC50 is > 50 µM.

Take `Cc1onc(-c2ccccc2)c1C(=O)Nc1ccc(C(C)C)cc1`: the IC50 worked out at 16 µM.

As for `CC(C)COC(=O)c1ccc(NC(=O)COc2ccccc2Cl)cc1`, the IC50 was > 50 µM.

As to `CCN(CC)c1ccc(/C=N/n2c(S)nnc2-c2ccccc2)c(OC)c1`, the IC50 was > 50 µM.

With `CC(C)(C)c1ccc(/C=N/n2c(S)nnc2-c2ccncc2)cc1`, the IC50 was found to be 7 µM.

On to `Cc1onc(-c2ccccc2)c1C(=O)Nc1cccc(C(=O)NC2CC2)c1`, for which the half-inhibitory concentration (IC50) is 20 µM.

On to `CC(C)COC(=O)c1ccc(NC(=O)CCC(=O)O)cc1`, for which the IC50 was determined as 37 µM.

Consider `Cc1onc(-c2ccccc2)c1C(=O)Nc1cccc(S(=O)(=O)NCc2ccco2)c1`, for which the IC50 was determined as 20 µM.

On to `Cc1onc(-c2ccccc2Cl)c1C(=O)Nc1ccc(C(C)(C)C)cc1`, for which the half-inhibitory concentration (IC50) stood at 22 µM.

As to `COc1ccc(/C=N/n2c(S)nnc2C2CCCCC2)cc1OCc1ccccc1`, the IC50 came to 10 µM.

Turning to `CCc1ccc(/C=C2\SC(=O)NC2=O)cc1`, the IC50 amounted to 21 µM.

Consider `CC(C)CNC(=O)c1ccc(NC(=O)C2CCCO2)cc1` (stereo unspecified), for which the IC50 was > 50 µM.

As to `CC(C)(C)c1ccc(/C=N/n2c(S)nnc2-c2cccnc2)cc1`, the half-maximal inhibitory concentration (IC50) came out at 30 µM.

On to `CCC(C)c1ccc(NC(=O)c2c(-c3ccccc3)noc2C)cc1` (stereo unspecified), for which the IC50 was 32 µM.

With `CCOc1ccc(NC(=O)c2c(-c3ccccc3)noc2C)cc1`, the IC50 is 20 µM.

In the case of `CCN(CC)S(=O)(=O)c1cc(NC(=O)c2c(-c3ccccc3)noc2C)ccc1C`, the half-inhibitory concentration (IC50) was > 50 µM.

With `CC(C)c1ccc(/C=N/n2c(S)nnc2-c2cccnc2)cc1`, the IC50 is > 50 µM.

As to `COc1ccc(/C=N/n2c(S)nnc2-c2ccccc2)cc1C`, the IC50 worked out at 11 µM.

Regarding `CCN(CC)c1ccc(/C=N/n2c(S)nnc2-c2ccc(OC)cc2)cc1`, the IC50 came out at 19 µM.

Regarding `c1ccc(-c2nonc2-c2ccccc2)cc1`, the IC50 is 50 µM.

As for `Cc1onc(-c2ccccc2)c1C(=O)Nc1ccc(-n2cnnn2)cc1`, the IC50 is > 50 µM.

For the compound `O=c1cc(-c2ccc(O)cc2)oc2cc(O)cc(O)c12` [APIGENIN], the IC50 amounted to 24 µM.

Turning to `COc1cccc(/C=N/n2c(S)nnc2-c2ccccc2)c1OC`, the IC50 stood at 8 µM.

In the case of `CC(C)CNC(=O)c1ccc(NC(=O)C2CCCCC2)cc1`, the IC50 is > 50 µM.

Consider `Cc1onc(-c2ccccc2)c1C(=O)Nc1ccc2c(c1)OC1(CCCC1)O2`, for which the IC50 is 23 µM.

Take `Sc1nnc(-c2ccccc2)n1/N=C/c1ccc(OC2CCCC2)cc1`: the half-inhibitory concentration (IC50) is 37 µM.

`Cc1onc(-c2ccccc2)c1C(=O)Nc1ccc(N2CCCCC2)cc1`: the IC50 was > 50 µM.

With `CCOc1ccc(/C=N/n2c(SC)nnc2-c2ccccc2)cc1OCC`, the IC50 amounted to 30 µM.

`CC(C)CNC(=O)c1ccc(NC(=O)C(F)(F)F)cc1`: the IC50 was 42 µM.

On to `CCOc1ccccc1/C=N/n1c(S)nnc1-c1ccccc1`, for which the IC50 was determined as 8 µM.

With `CCNc1ccc(NC(=O)c2c(-c3ccccc3)noc2CO)cc1`, the IC50 was > 50 µM.

For `Cc1onc(-c2ccccc2)c1C(=O)Nc1ccc2c(c1)CCC2`, the IC50 was found to be 17 µM.

Consider `O=C1NC(=O)/C(=C/c2cccc([N+](=O)[O-])c2)S1`, for which the IC50 turned out to be 20 µM.

With `CCN(CC)c1ccc(/C=N/n2c(S)nnc2C2CCCCC2)cc1`, the IC50 is 6 µM.

In the case of `Cc1onc(-c2ccccc2)c1C(=O)Nc1ccc(S(=O)(=O)Nc2ncccn2)cc1`, the IC50 was found to be 28 µM.

In the case of `CC(C)CNC(=O)c1ccc(NC(=O)C2CC2)cc1`, the half-inhibitory concentration (IC50) worked out at 23 µM.

In the case of `CCC(CC)C(=O)Nc1ccc(C(=O)NCC(C)C)cc1`, the IC50 was > 50 µM.

Take `COc1cccc(C(=O)Nc2ccc(C(=O)NCC(C)C)cc2)c1`: the IC50 is > 50 µM.

As to `CCOc1ccc(/C=N/n2c(S)nnc2C2CCCCC2)cc1`, the IC50 was found to be 7 µM.

For `Sc1nnc(-c2ccccc2)n1/N=C/c1cccc(Oc2ccccc2)c1`, the IC50 is 13 µM.

On to `Cc1onc(-c2ccccc2)c1C(=O)Nc1cccc(S(=O)(=O)NC2=NC=CC2)c1`, for which the IC50 is 28 µM.

In the case of `CC(C)CCN1C(=O)S/C(=C\c2ccc(N(C)C)cc2)C1=O`, the IC50 worked out at 10 µM.

With `Cc1onc(-c2ccccc2)c1C(=O)Nc1ccc(C(=O)OC(C)C)cc1`, the IC50 came to 20 µM.

`Cc1onc(-c2ccccc2)c1C(=O)Nc1ccc(Oc2ccccc2)cc1`: the IC50 was > 50 µM.

On to `Cc1onc(-c2ccccc2)c1C(=O)Nc1ccc(N2CCOCC2)cc1`, for which the IC50 is > 50 µM.

Take `Cc1onc(-c2ccccc2)c1C(=O)Nc1ccc(S(=O)(=O)N2CCOCC2)cc1`: the IC50 is > 50 µM.

Consider `CCCCOc1ccc(/C=N/n2c(S)nnc2CC)cc1`, for which the IC50 is > 50 µM.

In the case of `CCOc1ccc(/C=C2\SC(=O)N(CC)C2=O)cc1OCC`, the IC50 is 26 µM.

Source of the values: ChEMBL document CHEMBL4028856, “Discovery of Small Molecules Targeting the Synergy of Cardiac Transcription Factors GATA4 and NKX2-5” (J Med Chem, 2017).
